Test results reported in PubChem BioAssay AID685 (PCMD, 2007).
Out of some 30,000 compounds screened, about 80 (0.3%) were called active.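 How the source made its calls: active means mutant and wild-type yeast strains alike exhibit over 30% growth inhibition; inconclusive means a strain exceeds 50% while the second remains under 30%; inactive means the rest.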 Many of the other results were omitted from the sample, so actives are more common in it than they were.

Assay: S. cerevisiae growth inhibition, turbidity – wild-type and eIF2Bepsilon R284H mutant, A595, cytotoxicity control for eIF2B function restoration project, primary screen (AID 685);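 further: 0% = untreated cell controls and 100% = YPD media blanks without cells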
Conditions: 16 h, stronger effect = higher value, screened at 25 µM (by protocol)
Outline: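 Schedule: 16 h growth with compound, 30 °C. System: yeast, wild-type or eIF2Bepsilon-R284H mutant. Doses: one dose, 25 µM compound[…]. Buffer or medium: YPD. Signal: turbidity measured as absorbance at 595 nm. Read-out basis: growth inhibition (%) versus cell controls and blanks.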

[1] = S. cerevisiae eIF2Bepsilon-R284H mutant growth

Compound	growth inhibition [1] [%]	growth inhibition (S. cerevisiae wild-type growth)
O=C(CCC(=O)OCC(F)(F)C(F)F)NCc1ccccc1	8.11	2.5% (inactive)
O=C(Cn1cnc2ccccc2c1=O)NCC1COc2ccccc2O1 (stereo unspecified)	10.9	3.57% (inactive)
CC(C)(C)n1nnnc1C(c1ccc(F)cc1)N1CCN(Cc2ccc3c(c2)OCO3)CC1 (stereo unspecified)	-18.2	15% (inactive)
CCC(O)CNc1nc(-n2nc(C)cc2C)nc2sc3c(c12)CC(C)(C)OC3 (stereo unspecified)	-4.55	4.83% (inactive)
Cc1ccc(S(=O)(=O)N(C)C2(C)CCS(=O)(=O)C2)cc1 (stereo unspecified)	5	-6.15% (inactive)
Cc1cc(C)cc(NC(=O)C2CCN(c3nc(C)cc(C)n3)CC2)c1	-2.94	5.33% (inactive)
COC(=O)c1ccc(Cc2ccccc2)o1	19.4	10% (inactive)
Cc1cc(=O)[nH]c(SCc2cccc(F)c2)n1	0	10.8% (inactive)
COc1ccc(C2CC(=O)n3c(nc4ccccc43)S2)cc1OC (stereo unspecified)	-2.13	32% (inactive)
C=CCNC(=O)c1ccc(C)c(Br)c1	0	6.76% (inactive)
COc1ccc(C)cc1S(=O)(=O)NCCc1ccccc1	12.9	4.64% (inactive)
Cc1ccc(S(=O)(=O)Oc2ccc(/C=N/NC(=O)c3c(Cl)cnn3C)cc2)cc1	0	11.2% (inactive)
COC(=O)c1sc(=S)n(-c2ccc(Cl)cc2)c1C	14.5	9.64% (inactive)
O=C(CSCc1ccccc1)N1CCc2ccccc21	9.38	14.7% (inactive)
Cc1ccc(S(=O)(=O)N(c2cccc(C)c2)C2CCS(=O)(=O)C2)cc1 (stereo unspecified)	0	8.71% (inactive)
Nc1nc(SCc2ccccc2Cl)n[nH]1	16.2	-0.77% (inactive)
CCOC(=O)c1c(NC(=O)CSc2nnc(CNc3ccc(C)cc3C)o2)sc(C)c1C	25.9	25.9% (inactive)
COc1ccc(NC(=O)COC(=O)Cn2c(C)nc3ccccc32)cc1OC	-9.52	-7.04% (inactive)
CC(=O)Nc1ccccc1OC(=O)N1CCOCC1	2.94	27.7% (inactive)
Cc1[nH]n(-c2cccc(Cl)c2)c(=O)c1/C=N/n1c(C)nc2ccccc2c1=O	2.56	21% (inactive)
COC(=O)CNC(=O)c1ccccc1F	16.3	19.7% (inactive)
CCC(=O)N(Cc1ccccc1)c1ccccn1	15	1.54% (inactive)

Compound	growth inhibition [1] [%]	growth inhibition (S. cerevisiae wild-type growth)
COc1ccc(NC(=O)Cn2c(=O)n(Cc3ccco3)c(=O)c3ccccc32)cc1	-12.8	-47.3% (inactive)
COC(=O)c1cc(NC(=O)CC2C(=O)NCCN2C(=O)c2ccc(F)cc2)cc(C(=O)OC)c1 (stereo unspecified)	14.3	3.33% (inactive)
CC(C)NC(=O)C(=O)NCCN1CCN(S(=O)(=O)c2ccc(Cl)cc2)CC1	7.69	7.31% (inactive)
CCc1ccc(NC(=O)CN2C(=O)CSC2=O)cc1	-8.82	5% (inactive)
OC(CNCC1CCCO1)Cn1c2ccc(Br)cc2c2cc(Br)ccc21 (stereo unspecified)	100	86.7% (active)
CS(=O)(=O)N(CC(=O)N1CCN(c2ccc(F)cc2)CC1)C1CCCCC1	4.76	3.1% (inactive)
COc1ccc(CN2CCCCC2C)cc1OC (stereo unspecified)	12.5	8.46% (inactive)
COc1ccc2oc(C)c(NC(C)=O)c2c1	-6.67	17.6% (inactive)
Cc1ccc(-c2noc(CSc3nnc(-c4ccncc4)n3-c3ccc(F)cc3)n2)cc1	11.6	17.6% (inactive)
Cc1ccoc1C(=O)Nc1cccc(Oc2ccccc2)c1	20	20.3% (inactive)
COC(=O)c1ccc(S(=O)(=O)c2ccc(C(=O)OC)s2)s1	-35.1	-57.5% (inactive)
Cc1ccc(CNC(=O)COc2ccc(S(=O)(=O)NC(C)C)cc2)cc1	11.6	20.3% (inactive)
CC1CCc2c(sc3nc4n(c(=O)c23)CCS4)C1 (stereo unspecified)	15.4	36.9% (inactive)
CCN(c1ccccc1)S(=O)(=O)c1ccc(C(=O)Nc2nccs2)cc1	0	18.7% (inactive)
CCn1cc(C(=O)NCC2CCCO2)c(=O)c2cc(S(=O)(=O)N3CCCCC3)ccc21 (stereo unspecified)	-11.1	6.79% (inactive)
CCOC(=O)c1ccc2c(c1)nc(SCC(=O)NC(C)C)n2CC	7.69	3.45% (inactive)
CCCCOc1ccc(N(CC(=O)NCC2CCCO2)C(=O)CCC(=O)Nc2cc(C)ccn2)cc1 (stereo unspecified)	-6.45	-28.3% (inactive)
CN=C1SC(CC(=O)Nc2ccc(C(=O)O)cc2)C(=O)N1C (stereo unspecified)	10.3	13.1% (inactive)
CN(C)/C=C1/C(=O)Nc2ccccc21	0	16.7% (inactive)
CC(C)(C)NC(=O)CN(Cc1cccs1)C(=O)CNS(=O)(=O)c1ccccc1	14.1	11.6% (inactive)
CCCCN(CC)CCNC(=O)c1[nH]c(C)c(C(C)=O)c1C	17.6	11.2% (inactive)
